F-actin modifier: alters cytoskeleton assembly in HUVEC cells; HUVEC TNFa F-actin phalloidin imaging, high content; inhibition, % at 2 µM; 91,000 compounds, 0.18% hits; AID 836;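 active means inhibition above the batch mean plus 3 SD and confirmed as a hit by visual image inspection, cut at about 30% in these data, passing the limit was not always enough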
E-sel TNF inh: blocks E-selectin expression induced by TNF alpha. HUVEC TNFa-induced E-selectin immunofluorescence, high content. inhibition, % at 2 µM. 120,000 compounds, 0.71% hits;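 active means inhibition above the batch mean plus 3 SD, and confirmed as a hit on visual image review, cut at about 43% in these data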;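 further: 0% = TNF-stimulated DMSO wells and 100% = unstimulated control wells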
PLK1 inh: inhibitors of human PLK1 kinase | P53350 | recombinant PLK1 kinase, TR-FRET peptide phosphorylation | inhibition, % at 10 µM | 97,000 compounds, 0.53% hits;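 active means inhibition of 50% or more in the single-concentration screen; inactive means inhibition below 50%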;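 further: 0% = DMSO max control and 100% = H-89 dihydrochloride min control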
HIV Rev-RRE inh: HIV Rev-RRE protein-RNA interaction inhibition | P05866 | Rev peptide-RRE RNA binding, FRET | inhibition, % at 8 µM | 97,000 compounds, 0.79% hits;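 active means inhibition above the screen-wide mean plus 3 SD, cut at about 35% in these data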;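 further: 0% = median DMSO wells and 100% = median Neomycin B control wells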
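Assay system: Rev peptide and RRE RNA, both fluorescently labelled; times: 5 min preincubation and 15 min binding, 25 °C; detection: FRET, ex 480 nm, em 540 and 671 nm; read-out basis: % inhibition from 671/540 nm acceptor-to-donor ratio, scaled between controls; benchmarks: DMSO low control, neomycin B high control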
FAK inh: blocks human focal adhesion kinase activity; biochemical FAK kinase activity assay; Q05397; 97,000 compounds, 0.84% hits; AID 727; inhibition, %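 (tested at 7 µM)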; in the data active means inhibition above about 19%;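 further: 0% = DMSO and 100% = reference compound high control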
Target sequence (Q05397 whole entry, looked up): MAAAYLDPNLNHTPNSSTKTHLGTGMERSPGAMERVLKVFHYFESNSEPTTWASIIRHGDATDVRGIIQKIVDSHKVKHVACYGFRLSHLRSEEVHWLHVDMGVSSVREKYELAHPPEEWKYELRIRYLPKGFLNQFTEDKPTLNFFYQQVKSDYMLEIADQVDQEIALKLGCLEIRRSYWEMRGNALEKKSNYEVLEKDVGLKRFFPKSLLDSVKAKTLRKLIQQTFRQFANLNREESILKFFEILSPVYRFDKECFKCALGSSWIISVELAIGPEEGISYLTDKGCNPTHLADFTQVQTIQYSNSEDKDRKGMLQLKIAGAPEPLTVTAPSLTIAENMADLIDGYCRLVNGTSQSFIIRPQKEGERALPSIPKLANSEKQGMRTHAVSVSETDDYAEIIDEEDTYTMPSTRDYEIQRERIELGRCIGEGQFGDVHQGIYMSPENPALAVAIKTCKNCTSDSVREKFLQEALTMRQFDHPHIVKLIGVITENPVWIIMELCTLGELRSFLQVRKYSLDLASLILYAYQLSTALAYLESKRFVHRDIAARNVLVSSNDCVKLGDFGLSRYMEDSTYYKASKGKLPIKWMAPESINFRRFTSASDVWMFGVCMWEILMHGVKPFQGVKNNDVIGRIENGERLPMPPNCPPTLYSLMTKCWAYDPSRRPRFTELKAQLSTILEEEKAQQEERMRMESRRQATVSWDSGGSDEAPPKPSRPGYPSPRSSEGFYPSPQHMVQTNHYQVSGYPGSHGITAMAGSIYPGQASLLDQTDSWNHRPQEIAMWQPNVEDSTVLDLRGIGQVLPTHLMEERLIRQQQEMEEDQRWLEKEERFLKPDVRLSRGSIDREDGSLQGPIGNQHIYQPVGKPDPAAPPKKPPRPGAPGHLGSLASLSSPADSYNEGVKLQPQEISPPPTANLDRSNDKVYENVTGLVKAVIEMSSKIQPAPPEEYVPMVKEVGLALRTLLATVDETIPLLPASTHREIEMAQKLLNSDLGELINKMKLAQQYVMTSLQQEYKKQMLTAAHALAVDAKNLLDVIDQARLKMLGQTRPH
PLK1 PBD inh: inhibitors of human Plk1 polo box domain binding | 97,000 compounds, 0.13% hits | inhibition, %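 (tested at about 20 µM)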 | P53350 | Plk1 PBD phosphopeptide binding, fluorescence polarization | AID 693; in the data active means inhibition above about 34%, passing the limit was not always enough
Active calls of the source: *; nt = not tested or not shown; [ ] = remark or other dose. In the library only some 2.2% were active in any assay of this set; here they are far more common.

SMILES | F-actin modifier | E-sel TNF inh | PLK1 inh | HIV Rev-RRE inh | FAK inh | PLK1 PBD inh
COc1ccc(-n2c(SC)nnc2-c2c[nH]c3ccccc23)cc1 | nt | nt | 55* | 6 | 0 | -30
CC1CCCCN1CCNC(=O)c1cnn2ccccc12 (stereo unspecified) | nt | nt | 69* | 5 | -4 | -4
CCN(C(=O)COC(=O)c1ccc2c(=O)n3c(nc2c1)CCC3)C1CCS(=O)(=O)C1 (stereo unspecified) | nt | -20 | nt | nt | nt | nt
Cc1c(-n2cc(C(=O)c3cc(Br)ccc3O)cc(C#N)c2=O)c(=O)n(-c2ccccc2)n1C | 10 | nt | -13 | 74*[fluorescence artefact?] | 1 | -76
NC(=O)c1ccsc1NC(=O)c1cccs1 | -1 | 17 | -2 | 11 | 28* | 25
CN1/C(=C/C(=O)c2nc(S(C)(=O)=O)ncc2Cl)C(C)(C)c2ccccc21 | 0 | 90* | -7 | 11 | 9 | -7
COCCCn1c(N)c(-c2nc3ccccc3n2C)c2nc3ccccc3nc21 | nt | 7 | 0 | 58* | 0 | -12
Cc1ccc(S(=O)(=O)N(C)CCCC(=O)Nc2cc(C)ccc2C)cc1 | nt | 97* | nt | nt | nt | nt
CSc1nc(-c2ccccc2)nc(SC)c1C(C)=O | 0 | -38 | -8 | 5 | 1 | 28
O=C(O)C1=C(C(=O)Nc2cc(C(F)(F)F)ccc2Cl)CCCC1 | nt | -9 | nt | nt | nt | nt
O=C(CCN1C(=O)/C(=C\c2ccccc2Cl)SC1=S)N1CCN(c2ccccc2)CC1 | 8 | 58* | -10 | 8 | -2 | 3
COc1ccc(S(=O)(=O)NCc2csc(-c3cccnc3)n2)cc1 | -3 | 70* | -8 | 1 | 3 | 0
Cc1ccc(S(=O)(=O)N2CCC(=O)N(C(COCc3cccc(C(F)(F)F)c3)Cc3ccccc3)CC2)cc1 (stereo unspecified) | nt | 51 | nt | nt | nt | nt
CCOC(=O)C1CN(S(=O)(=O)c2ccc(OC)cc2)c2cc(S(=O)(=O)CC)ccc2O1 (stereo unspecified) | -38 | -24 | -4 | 3 | -2 | 5
COC(=O)c1ccccc1NC(=O)N1c2ccccc2Sc2ccccc21 | nt | 2 | nt | nt | nt | nt
COc1cc2c3nnc(-c4ccc(F)cc4)c-3cn(Cc3ccccc3)c2cc1OC | 33* | 15 | -17 | 27 | -1 | -35
Cc1ccc(/C=C2\SC(N)=NC2=O)s1 | nt | 95* | nt | nt | nt | nt
Cn1c(CC(=O)Nc2ccc(Cl)c(Cl)c2)nnc1SCC(=O)Nc1nccs1 | 8 | -2 | -5 | 12 | 4 | -7
CCOC(=O)c1cnn(-c2nc(SC)nc3sc4c(c23)CCCC4)c1N | 7 | 5 | -8 | 17 | -2 | 3
O=C(Nc1ccc(OC(F)F)cc1)Nc1cccc(C(F)(F)F)c1 | -2 | -1 | -12 | 5 | 1 | -21
COCc1cc(C)nc(N/N=C/c2ccc(Cl)c(Cl)c2)c1C#N | nt | 8 | nt | nt | nt | nt
NNC(=O)c1cccc(COc2ccc3c(c2)CCC3)c1 | nt | 1 | nt | nt | nt | nt
C(#CC12CC3CC(CC(C3)C1)C2)CN1CCOCC1 | nt | -6 | nt | nt | nt | nt
CCOC(=O)c1ccc(CNCc2ccccc2)cc1 | nt | 14 | nt | nt | nt | nt
COC(=O)/C(C#N)=C1/SC=C(C)N1c1ccccc1 | -4 | 16 | -5 | 8 | 0 | -11
SMILES | F-actin modifier | E-sel TNF inh | PLK1 inh | HIV Rev-RRE inh | FAK inh | PLK1 PBD inh
Cc1nc(SCc2ccc(Cl)cc2)ncc1C(=O)O | nt | -16 | nt | nt | nt | nt
O=C(NCCCn1ccnc1)c1ccncc1 | -12 | -25 | -4 | 5 | -1 | -23
CCOc1ccc2cc(C#N)c(SCC(=O)N3CCOCC3)nc2c1 | -7 | -3 | -4 | 3 | 1 | 15
CC1C/C(=C/c2ccncc2)C(=O)/C(=C/c2ccncc2)C1 (stereo unspecified) | nt | 100* | nt | nt | nt | nt
CCn1c(SC(C)C(=O)OC)nnc1-c1c[nH]c2ccccc12 (stereo unspecified) | nt | nt | 65* | 3 | 5 | 6
CCOC(=O)CSc1nc(=O)n2cc(C)ccc2n1 | nt | 5 | nt | nt | nt | nt
COc1ccc(C2C3=C(CCCC3=O)Nc3c(-c4ccccc4)c(C)nn32)cc1 (stereo unspecified) | 27 | 17 | -30 | 3 | 5 | 2
Cc1cc2c(c(=O)o1)C1(C(=O)N(CC(=O)O)c3ccccc31)C(C#N)=C(N)O2 (stereo unspecified) | -13 | -6 | -10 | 49* | 1 | -46
Cc1cccc(N2CCN(Cc3nc(-c4cccc(Oc5ccccc5)c4)oc3C)CC2)n1 | nt | -40 | nt | nt | nt | nt
Cc1ccc(-c2csc(NC(=O)c3cccc(N4C(=O)CCC4=O)c3)n2)o1 | nt | nt | 67* | 3 | 9 | 9
Cc1ccc(C)c2nc3sc(C(=O)N4CCCc5ccccc54)c(N)c3cc12 | 16 | 22 | -18 | 62* | 6 | -45
CC(=O)Nc1nc2n(n1)C(c1ccc(F)cc1)C=C(c1ccccc1)N2 (stereo unspecified) | 38* | -7 | -21 | 56* | 1 | 8
Nc1nc(F)cc(NCc2ccccc2)n1 | nt | -24 | nt | nt | nt | nt
C#CCSc1nnc(-c2c[nH]c3ccccc23)n1C | nt | -23 | nt | nt | nt | nt
CCOc1ccc(NC(=S)NC(=O)/C=C/c2ccc(C)cc2)c([N+](=O)[O-])c1 | 12 | -4 | -25 | 7 | 6 | 20
Cc1cccc(/C=C/C(=O)c2cc(Br)ccc(=O)c2O)c1 | 0 | 17 | -14 | 37* | -4 | -19
COCCn1c(SCC(=O)Nc2ccc3c(c2)OCCO3)nnc1-c1c[nH]c2ccccc12 | -11 | -19 | -2 | 6 | 2 | -4
COc1ccc(S(=O)(=O)Nc2ccc(C)cc2)cc1N(C)S(=O)(=O)c1ccc(Cl)cc1 | -8 | 100* | 2 | 11 | 1 | -16
CC1=Nc2ccccc2/C1=C/c1sc(=N)n(-c2nccs2)c1O | -12 | -64 | -43 | 62* | -4 | -37
CC1=NN(C(=O)COc2ccccc2C)C(O)(c2ccc(Cl)cc2)C1 (stereo unspecified) | nt | -2 | nt | nt | nt | nt
CCSc1nnc(-c2cccs2)o1 | -30 | 100* | -10 | 10 | 0 | 3
O=S(=O)(Nc1ccccn1)c1ccc(Cl)c2ccccc12 | nt | 82* | nt | nt | nt | nt
COc1ccc(C2C(C(C)=O)=C(C)N=c3s/c(=C\c4ccco4)c(=O)n32)c(OC)c1 (stereo unspecified) | 10 | -5 | -8 | 11 | 5 | -23
CCN1C(=O)c2cccc3c(NC(=O)c4cccc(N5C(=O)CCC5=O)c4)ccc1c23 | -25 | 60* | 0 | 16 | -7 | -11
CCOc1cc(N2CCOCC2)c(OCC)cc1NC(=O)CCS(=O)(=O)c1ccc(Cl)cc1 | -12 | 3 | -20 | 23 | 0 | -1
SMILES | F-actin modifier | E-sel TNF inh | PLK1 inh | HIV Rev-RRE inh | FAK inh | PLK1 PBD inh
COc1ccc(CC(=O)OCc2nnc(-c3ccccc3)o2)cc1 | nt | -6 | nt | nt | nt | nt
O=C(c1cccc(C(F)(F)F)c1)C1CCCN(Cc2cccn2-c2ccccn2)C1 (stereo unspecified) | nt | -6 | nt | nt | nt | nt
CC(C)(C)NS(=O)(=O)c1ccc(Oc2ncc(C(F)(F)F)cc2Cl)cc1 | 61* | 23 | -12 | 7 | -5 | 24
CC(/C=C/c1ccco1)=N\NC(=O)c1cc(C)[nH]n1 | 61* | 100* | -7 | 12 | 13 | -23
O=C1CCCC(O)=C1C=Nc1ccc(O)cc1 | 6 | -4 | -15 | 4 | 3 | -1
CCOC(=O)CCSc1nc(C)cc(C(F)(F)F)c1C#N | 21 | -32 | -4 | 80* | 0 | -27
O=C(COc1ccc(/C=N/NC(=O)c2ccccc2)cc1)Nc1ccc([N+](=O)[O-])cc1 | 16 | 5 | -8 | 6 | 0 | -18

Source: PubChem
